Experiment [1] has as its target T1, Luciferin 4-monooxygenase (Photinus pyralis, UniProt P08659). Kind of experiment: Inhibition of Photinus pyralis luciferase.
For experiment [2], the target named is T1, Luciferin 4-monooxygenase. Kind of experiment: Inhibition of Photinus pyralis luciferase by Steady-Glo reporter gene assay. Summed up: (§1)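 5 nM purified P. pyralis luciferase in SteadyGlo or BrightGlo reporter-gene reagent; no extra ATP or D-luciferin added. 1536-well luminescence. Curves from 16 two-fold concentrations in duplicate, repeated on two or three separate days.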
For orientation: In a reporter assay the amount or activity of a reporter protein is the signal.

For experiment [3], the target named is T2, Luciferin 4-monooxygenase (Photuris pensylvanica) (UniProt Q27757).
T2 sequence (whole entry): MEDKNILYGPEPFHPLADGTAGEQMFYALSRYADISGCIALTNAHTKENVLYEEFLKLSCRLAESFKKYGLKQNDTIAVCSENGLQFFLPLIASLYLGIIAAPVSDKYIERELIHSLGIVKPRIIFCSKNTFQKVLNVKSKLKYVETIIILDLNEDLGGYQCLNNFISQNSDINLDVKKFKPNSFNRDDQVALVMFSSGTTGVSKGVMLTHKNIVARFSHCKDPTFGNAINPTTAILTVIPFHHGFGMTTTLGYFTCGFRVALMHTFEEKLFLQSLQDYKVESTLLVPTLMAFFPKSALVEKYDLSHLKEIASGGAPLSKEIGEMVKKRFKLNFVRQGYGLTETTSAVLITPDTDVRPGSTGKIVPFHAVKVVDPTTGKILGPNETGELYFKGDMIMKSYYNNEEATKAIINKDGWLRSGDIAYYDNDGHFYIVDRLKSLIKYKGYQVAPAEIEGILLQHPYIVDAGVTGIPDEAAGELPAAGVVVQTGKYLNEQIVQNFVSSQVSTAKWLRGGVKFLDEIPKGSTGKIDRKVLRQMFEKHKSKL
Kind of experiment: (§2) Inhibition of luciferase Photuris pennsylvanica by Promega Kinase-Glo assay. Summed up: (§3)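 Detection by 2 µL of EasyLite or Kinase-Glo reagent (Kinase-Glo containing P. pennsylvanica luciferase). 1536-well luminescence. 16 two-fold concentrations, duplicate wells, repeated on two or three days.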
In general terms: Kinase-Glo measures the ATP left after a reaction by luminescence.

Experiment [4] concerns the target T1, Luciferin 4-monooxygenase. Kind of experiment: Inhibition of Photinus pyralis luciferase by BrightGlo reporter gene assay. Summed up:
as §1

Experiment [5] deals with T1, Luciferin 4-monooxygenase. Put plainly: Inhibition of Photinus pyralis luciferase by Easy lite assay. A digest of the protocol: as §3
The target in experiment [6] is T1, Luciferin 4-monooxygenase. Put plainly: Inhibition of Photinus pyralis luciferase by PK-Light assay.
Experiment [7] addresses T3, Luciferin 4-monooxygenase (Photuris pensylvanica, UniProt Q27757).
T3 sequence (Q27757 whole entry): T2 sequence (whole entry)
Described as §2. A digest of the protocol:
as §3

Experiment [8] can be described thus: Inhibition of Renilla reniformis luciferase.

Active and inactive are the calls of the source. The rule behind the calls is not given here.

T1 sequence (P08659 whole entry): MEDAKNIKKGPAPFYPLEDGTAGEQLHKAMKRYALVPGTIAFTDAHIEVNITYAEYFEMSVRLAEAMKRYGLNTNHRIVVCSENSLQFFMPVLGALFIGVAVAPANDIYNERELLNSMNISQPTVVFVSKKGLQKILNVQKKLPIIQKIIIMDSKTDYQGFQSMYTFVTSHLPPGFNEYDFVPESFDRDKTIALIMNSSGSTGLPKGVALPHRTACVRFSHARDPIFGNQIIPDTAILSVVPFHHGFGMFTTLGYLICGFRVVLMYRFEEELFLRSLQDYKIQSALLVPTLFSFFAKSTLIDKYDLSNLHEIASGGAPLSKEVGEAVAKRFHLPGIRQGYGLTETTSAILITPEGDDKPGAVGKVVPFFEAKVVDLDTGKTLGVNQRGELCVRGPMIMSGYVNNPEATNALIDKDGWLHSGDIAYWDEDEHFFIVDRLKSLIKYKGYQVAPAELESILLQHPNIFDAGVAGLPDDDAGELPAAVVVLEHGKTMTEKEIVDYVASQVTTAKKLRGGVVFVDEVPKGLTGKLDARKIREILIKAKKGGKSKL

For orientation: IC50 means the concentration that inhibits the measured activity by half. Read a low IC50 as higher potency. For `CN1CCN(C(=O)COc2ccc(-c3nc4ccccc4s3)cc2)CC1`, the IC50 stood at 300 nM in experiment [1]; 1000 nM in experiment [2]; 6500 nM in experiment [4]; 400 nM in experiment [5]; 900 nM in experiment [6]. Moreover, in experiment [3], the result was inactive.

Take `c1ccc(-c2noc(-c3ccc4ccccc4c3)n2)nc1`: the IC50 in experiment [1] is 100 nM; in experiment [2], 200 nM; in experiment [7] it was 11300 nM; in experiment [4], 200 nM; in experiment [5], 220 nM; in experiment [8], 25000 nM. The same compound had an IC50 in experiment [6] of 220 nM.

For `O=c1cc(-c2ccccc2O)oc2ccc3ccccc3c12`, the IC50 was determined as 50 nM in experiment [1]; 60 nM in experiment [2]; 14000 nM in experiment [7]; 90 nM in experiment [4]; 200 nM in experiment [5]; 700 nM in experiment [6].

As to `COc1cccc(-c2cc(=O)c3ccccc3o2)c1N`, the IC50 in experiment [1] was 6200 nM; in experiment [2] it was more than 100000 nM; in experiment [4] it was 60000 nM; in experiment [5] it was 11000 nM; in experiment [6] it was 6400 nM. The result in experiment [3] was inactive.

As to `COc1ccc(C(=O)Nc2ccc(C)cn2)c(OC)c1`, the concentration for half-maximal inhibition (IC50) in experiment [1] was found to be 80 nM; in experiment [2] it was 500 nM; in experiment [7] it was 14200 nM; in experiment [4], 200 nM; in experiment [5], 280 nM; in experiment [6], 250 nM.

On to `O=C(/C=C\Nc1ccccn1)c1ccc(Cl)cc1`, for which the IC50 was 2000 nM in experiment [1]; 500 nM in experiment [2]; 1200 nM in experiment [4]; 4700 nM in experiment [5]; 4100 nM in experiment [6]. In experiment [3], the result was inactive.

As for `Cc1ccc2nc(NC(=O)c3cccs3)sc2c1`, the IC50 in experiment [1] is 500 nM; in experiment [2], 6900 nM; in experiment [7], more than 50000 nM; in experiment [4] it was 6700 nM; in experiment [5], 1700 nM; in experiment [6], 1400 nM.

Consider `Cc1cccc(/C=C/c2ccccc2)n1`, for which the 50% inhibitory concentration (IC50) is 4300 nM in experiment [1]; more than 100000 nM in experiment [2]; more than 50000 nM in experiment [7]; 24000 nM in experiment [4]; 11000 nM in experiment [5]; 17000 nM in experiment [6].

On to `O=C(N/N=C/c1ccccc1O)c1ccccc1O`, for which the 50% inhibitory concentration (IC50) in experiment [1] was determined as 800 nM; in experiment [2] it was 20000 nM; in experiment [4] it was 2600 nM; in experiment [5], 3600 nM; in experiment [6] it was 2500 nM. In addition, in experiment [3], the result was inactive.

As for `C[C@@H](C(=O)O)c1ccc(N2Cc3ccccc3C2=O)cc1` [(R)-INDOPROFEN], the 50% inhibitory concentration (IC50) in experiment [1] was 200 nM; in experiment [2], 10000 nM; in experiment [7], more than 50000 nM; in experiment [4], 5300 nM; in experiment [5], 3600 nM; in experiment [6] it was 4700 nM.

As for `COc1ccc2nc(NC(=O)c3ccoc3C)sc2c1`, the IC50 in experiment [1] was determined as 1200 nM; in experiment [2], 10300 nM; in experiment [7], 3600 nM; in experiment [4], 5900 nM; in experiment [5], 4500 nM; in experiment [6], 2100 nM.

For `CCOc1ccc2nc(NC(=O)c3ccoc3C)sc2c1`, the 50% inhibitory concentration (IC50) in experiment [1] came to 650 nM; in experiment [2] it was 3600 nM; in experiment [7], 3800 nM; in experiment [4], 4000 nM; in experiment [5], 5700 nM; in experiment [6], 4200 nM.

Turning to `c1ccc(-c2noc(-c3ccc4ccccc4c3)n2)cc1`, the IC50 in experiment [1] was 400 nM; in experiment [2], 1400 nM; in experiment [4] it was 2600 nM; in experiment [5] it was 2100 nM; in experiment [6], 1600 nM. Moreover, in experiment [3], the result was inactive.

Consider `O=c1c2ccccc2cnn1-c1nc2ccccc2s1`, for which the half-maximal inhibitory concentration (IC50) was found to be 300 nM in experiment [1]; 600 nM in experiment [2]; 5100 nM in experiment [7]; 700 nM in experiment [4]; 150 nM in experiment [5]; 200 nM in experiment [6].

As to `Cc1ccc(-c2noc(-c3ccccc3Br)n2)cc1`, the IC50 in experiment [1] stood at 1000 nM; in experiment [2], 11000 nM; in experiment [4] it was 12000 nM; in experiment [5], 2300 nM; in experiment [6] it was 3300 nM. For the same compound, in experiment [3], the result was inactive.

For `O=C(/C=C\Nc1ccccc1Br)c1ccccn1`, the IC50 in experiment [1] is 80 nM; in experiment [2], 200 nM; in experiment [7], 10000 nM; in experiment [4] it was 80 nM; in experiment [5] it was 170 nM; in experiment [8], more than 50000 nM. Moreover, in experiment [6], the concentration for half-maximal inhibition (IC50) came to 170 nM.

In the case of `CCOc1ccc2nc(NC(=O)Nc3cccs3)sc2c1`, the concentration for half-maximal inhibition (IC50) is 600 nM in experiment [1]; 12000 nM in experiment [2]; 11300 nM in experiment [4]; 2100 nM in experiment [5]; 1450 nM in experiment [6]. For the same compound, the outcome in experiment [3] was inactive.

Consider `Cc1ccc(-c2nc(-c3ccccc3)no2)c(Cl)c1`, for which the half-maximal inhibitory concentration (IC50) in experiment [1] worked out at 150 nM; in experiment [2], 160 nM; in experiment [7], 10500 nM; in experiment [4], 300 nM; in experiment [5], 400 nM; in experiment [6] it was 500 nM.

For `CN(C)c1ccc(N/C=C\C(=O)c2ccccc2)cc1`, the IC50 in experiment [1] turned out to be 210 nM; in experiment [2], 600 nM; in experiment [7], 3200 nM; in experiment [4] it was 700 nM; in experiment [5], 400 nM; in experiment [8], 11000 nM. In experiment [6], this compound yielded an IC50 of 600 nM.

Consider `O=C(/C=C\Nc1ccc(F)cc1)c1ccco1`, for which the IC50 in experiment [1] came to 1000 nM; in experiment [2], 4000 nM; in experiment [7], 14200 nM; in experiment [4], 3600 nM; in experiment [5], 1100 nM; in experiment [6], 3600 nM.

`Cc1ccc(C(=O)Cn2c3c(sc2=N)CCCC3)cc1`: the IC50 was determined as 320 nM in experiment [1]; 2800 nM in experiment [2]; 600 nM in experiment [4]; 1800 nM in experiment [5]; 1100 nM in experiment [6]. In addition, in experiment [3], the outcome was inactive.

On to `Cc1ccc(-c2nc(-c3ccccn3)no2)cc1Cl`, for which the IC50 in experiment [1] was 220 nM; in experiment [2], 1600 nM; in experiment [7], 22000 nM; in experiment [4], 1400 nM; in experiment [5] it was 800 nM; in experiment [6] it was 2100 nM.

As for `CC(C)(C)C(=O)Nc1ccc(NC(=O)c2cccc(O)c2)nc1`, the IC50 in experiment [1] was 700 nM; in experiment [2], 800 nM; in experiment [7], more than 30000 nM; in experiment [4] it was 7200 nM; in experiment [5], 800 nM; in experiment [6] it was 5000 nM.

As for `CCOc1ccc(NC(=O)c2ccccc2OC)cc1`, the half-maximal inhibitory concentration (IC50) in experiment [1] was 600 nM; in experiment [2], more than 50000 nM; in experiment [4] it was 8300 nM; in experiment [5], 1500 nM; in experiment [6], 2800 nM. Further, the outcome in experiment [3] was inactive.

In the case of `Clc1cccc(-c2nc(-c3ccccn3)no2)c1`, the half-maximal inhibitory concentration (IC50) in experiment [1] is 500 nM; in experiment [2] it was 1500 nM; in experiment [7], 7400 nM; in experiment [4], 1200 nM; in experiment [5], 700 nM; in experiment [8], more than 50000 nM. Besides, the 50% inhibitory concentration (IC50) in experiment [6] is 2100 nM.

For the compound `O=C(/C=C\Nc1cccc(F)c1)c1ccc2c(c1)OCO2`, the 50% inhibitory concentration (IC50) in experiment [1] is 300 nM; in experiment [2] it was 900 nM; in experiment [7], more than 50000 nM; in experiment [4], 1900 nM; in experiment [5], 1200 nM; in experiment [6] it was 1200 nM.

With `CS(=O)(=O)c1ccc2nc(NC(=O)c3cccs3)sc2c1`, the half-inhibitory concentration (IC50) in experiment [1] is 1100 nM; in experiment [2], 2500 nM; in experiment [7], 9500 nM; in experiment [4], 3200 nM; in experiment [5] it was 1300 nM; in experiment [6] it was 6100 nM.

Consider `Brc1ccc(-c2nc(-c3ccccn3)no2)o1`, for which the half-inhibitory concentration (IC50) in experiment [1] is 3200 nM; in experiment [2] it was 2600 nM; in experiment [7], 12000 nM; in experiment [4], 12000 nM; in experiment [5], 5100 nM; in experiment [6], 13000 nM.

Regarding `COc1ccc(C(=O)NC(=O)Nc2cc(C)ccn2)cc1`, the IC50 was 410 nM in experiment [1]; 1200 nM in experiment [2]; 6900 nM in experiment [7]; 1000 nM in experiment [4]; 370 nM in experiment [5]; 980 nM in experiment [6].

In the case of `Cc1cccc(C#Cc2ccccc2)n1`, the IC50 was 4700 nM in experiment [1]; more than 100000 nM in experiment [2]; 30000 nM in experiment [4]; 7400 nM in experiment [5]; 6600 nM in experiment [6]. In addition, in experiment [3], the outcome was inactive.

Turning to `Clc1ccc(-c2nc(-c3ccccn3)no2)cc1Cl`, the IC50 in experiment [1] was 840 nM; in experiment [2] it was 3300 nM; in experiment [7] it was 19000 nM; in experiment [4] it was 3900 nM; in experiment [5] it was 1900 nM; in experiment [6], 4100 nM.

The values above are taken from ChEMBL document CHEMBL1144767, “Characterization of chemical libraries for luciferase inhibitory activity” (J Med Chem, 2008).
